ChEMBL document CHEMBL3616416, “Imidazolidine-4-one derivatives in the search for novel chemosensitizers of Staphylococcus aureus MRSA: synthesis, biological evaluation and molecular modeling studies” (Eur J Med Chem, 2015)
≈ marks a conversion by molar mass, not a printed value. Calls of active or inactive are those of the source. The calls are words filed in the database; no cut-off is given here.

Experiments:
[1] = target: T1, Methicillin resistance mecR1 protein (Staphylococcus aureus) (UniProt P0A0B1); test: Inhibition of MecR1 in methicillin-resistant Staphylococcus aureus HEMSA assessed as reduction in oxacillin A MIC at 0.5 mM incubated for 20 hrs by serial dilution broth microplate method
T1 sequence (whole entry): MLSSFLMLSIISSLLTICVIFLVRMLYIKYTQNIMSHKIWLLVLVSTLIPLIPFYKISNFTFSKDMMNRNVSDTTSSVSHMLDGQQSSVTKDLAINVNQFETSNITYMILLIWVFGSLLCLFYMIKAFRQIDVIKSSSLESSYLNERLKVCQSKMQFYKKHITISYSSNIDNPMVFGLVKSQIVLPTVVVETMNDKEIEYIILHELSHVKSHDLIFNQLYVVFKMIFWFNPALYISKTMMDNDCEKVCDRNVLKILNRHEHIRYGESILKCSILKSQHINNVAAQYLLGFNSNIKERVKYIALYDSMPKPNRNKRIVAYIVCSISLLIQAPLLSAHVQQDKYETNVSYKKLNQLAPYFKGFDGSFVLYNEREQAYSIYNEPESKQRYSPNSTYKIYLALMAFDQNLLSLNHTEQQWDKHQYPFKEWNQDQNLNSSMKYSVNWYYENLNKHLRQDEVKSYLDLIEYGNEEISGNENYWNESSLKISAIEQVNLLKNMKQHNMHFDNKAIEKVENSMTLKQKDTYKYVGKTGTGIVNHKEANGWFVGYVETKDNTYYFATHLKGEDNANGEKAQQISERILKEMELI
Procedure, shortened: (§1)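 Chemosensitization in MRSA HEMSA 5 measured by CLSI broth microdilution in Mueller-Hinton broth. Serial two-fold dilutions of antibiotic (oxacillin, cloxacillin, ampicillin/sulbactam 2:1, ciprofloxacin or neomycin) combined with compound at fixed concentration not exceeding ¼ of its own MIC. Inoculum OD 0.5 diluted 1:100. Read after 20 h at 37 °C. Result given as fold reduction of antibiotic MIC.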

[2] = tested on: Staphylococcus aureus; test: Potentiation of oxacillin-induced antibacterial activity against Staphylococcus aureus ATCC 25923 assessed as reduction in oxacillin MIC at 0.5 mM incubated for 20 hrs by serial dilution broth microplate method; type: functional, organism-based
[3] = tested on: Staphylococcus aureus; test: Antimicrobial activity against Staphylococcus aureus ATCC 25923 incubated for 20 hrs by serial dilution broth microplate method; type: functional; details: ATCC 25923, 20 h
Procedure, shortened: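 Broth dilution per CLSI in Mueller-Hinton broth, serial two-fold dilutions; compounds alone against reference strain, inoculum from suspension at OD 0.5 diluted 1:100; read after 20 h at 37 °C. MIC taken as lowest concentration inhibiting growth.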

[4] = tested on: Staphylococcus aureus; test: Antimicrobial activity against methicillin-resistant Staphylococcus aureus HEMSA incubated for 20 hrs by serial dilution broth microplate method; type: functional
Procedure, shortened: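 Broth microdilution MIC per CLSI in Mueller-Hinton broth against clinical isolate MRSA HEMSA 5. Bacterial suspension adjusted to OD 0.5, diluted 1:100 and added to serial two-fold dilutions of test agent. Ampicillin/sulbactam used at 2:1 ratio. Growth read after 20 h at 37 °C.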

[5] = tested on: Staphylococcus aureus; test: Resistance index, ratio of MIC for methicillin-resistant Staphylococcus aureus HEMSA to MIC for Staphylococcus aureus ATCC 25923; type: functional
[6] = tested on: Staphylococcus aureus; test: Potentiation of […] antibacterial activity against Staphylococcus aureus ATCC 25923 assessed as reduction in ampicillin and sulbactam MIC MIC incubated for 20 hrs by serial dilution broth microplate method; type: functional, organism-based
[7] = tested on: Staphylococcus aureus; test: Potentiation of […] antibacterial activity against Staphylococcus aureus ATCC 25923 assessed as reduction in cloxacillin MIC incubated for 20 hrs by serial dilution broth microplate method; type: functional, organism-based
[8] = target: T1, Methicillin resistance mecR1 protein (Staphylococcus aureus); test: Inhibition of MecR1 in methicillin-resistant Staphylococcus aureus HEMSA assessed as reduction in cloxacillin MIC at 0.25 mM incubated for 20 hrs by serial dilution broth microplate method; procedure, shortened: as §1
[9] = target: T1, Methicillin resistance mecR1 protein (Staphylococcus aureus); test: Inhibition of MecR1 in methicillin-resistant Staphylococcus aureus HEMSA assessed as reduction in oxacillin A MIC at 0.25 mM incubated for 20 hrs by serial dilution broth microplate method; procedure, shortened: as §1
[10] = target: T1, Methicillin resistance mecR1 protein (Staphylococcus aureus); test: Inhibition of MecR1 in methicillin-resistant Staphylococcus aureus HEMSA assessed as reduction in ciprofloxacin MIC at 0.25 mM incubated for 20 hrs by serial dilution broth microplate method; procedure, shortened: as §1
[11] = target: T1, Methicillin resistance mecR1 protein (Staphylococcus aureus); test: Inhibition of MecR1 in methicillin-resistant Staphylococcus aureus HEMSA assessed as reduction in ampicillin and sulbactam MIC at 0.25 mM incubated for 20 hrs by serial dilution broth microplate method; procedure, shortened: as §1
[12] = tested on: Staphylococcus aureus; test: Potentiation of neomycin-induced antibacterial activity against Staphylococcus aureus ATCC 25923 assessed as reduction in […] MIC incubated for 20 hrs by serial dilution broth microplate method; type: functional, organism-based
[13] = tested on: Staphylococcus aureus; test: Potentiation of ciprofloxacin -induced antibacterial activity against Staphylococcus aureus ATCC 25923 assessed as reduction in […] MIC incubated for 20 hrs by serial dilution broth microplate method; type: functional, organism-based
[14] = target: T1, Methicillin resistance mecR1 protein (Staphylococcus aureus); test: Inhibition of MecR1 in methicillin-resistant Staphylococcus aureus HEMSA assessed as reduction in neomycin MIC at 0.25 mM incubated for 20 hrs by serial dilution broth microplate method; procedure, shortened: as §1
[15] = target: T1, Methicillin resistance mecR1 protein (Staphylococcus aureus); test: Inhibition of MecR1 in methicillin-resistant Staphylococcus aureus HEMSA assessed as reduction in ciprofloxacin MIC at 0.5 mM incubated for 20 hrs by serial dilution broth microplate method; procedure, shortened: as §1
[16] = target: T1, Methicillin resistance mecR1 protein (Staphylococcus aureus); test: Inhibition of MecR1 in methicillin-resistant Staphylococcus aureus HEMSA assessed as reduction in neomycin MIC at 0.5 mM incubated for 20 hrs by serial dilution broth microplate method; procedure, shortened: as §1
[17] = target: T1, Methicillin resistance mecR1 protein (Staphylococcus aureus); test: Inhibition of MecR1 in methicillin-resistant Staphylococcus aureus HEMSA assessed as reduction in ampicillin and sulbactam MIC at 0.5 mM incubated for 20 hrs by serial dilution broth microplate method; procedure, shortened: as §1
[18] = target: T1, Methicillin resistance mecR1 protein (Staphylococcus aureus); test: Inhibition of MecR1 in methicillin-resistant Staphylococcus aureus HEMSA assessed as reduction in cloxacillin MIC at 0.5 mM incubated for 20 hrs by serial dilution broth microplate method; procedure, shortened: as §1
[19] = target: T1, Methicillin resistance mecR1 protein (Staphylococcus aureus); test: Inhibition of MecR1 in methicillin-resistant Staphylococcus aureus HEMSA assessed as reduction in cloxacillin MIC at 0.125 mM incubated for 20 hrs by serial dilution broth microplate method; procedure, shortened: as §1
[20] = target: T1, Methicillin resistance mecR1 protein (Staphylococcus aureus); test: Inhibition of MecR1 in methicillin-resistant Staphylococcus aureus HEMSA assessed as reduction in ampicillin and sulbactam MIC at 0.125 mM incubated for 20 hrs by serial dilution broth microplate method; procedure, shortened: as §1
[21] = tested on: Staphylococcus aureus; test: Potentiation of oxacillin-induced antibacterial activity against Staphylococcus aureus ATCC 25923 assessed as reduction in oxacillin MIC at 0.0625 mM incubated for 20 hrs by serial dilution broth microplate method; type: functional
[22] = target: T1, Methicillin resistance mecR1 protein (Staphylococcus aureus); test: Inhibition of MecR1 in methicillin-resistant Staphylococcus aureus HEMSA assessed as reduction in ciprofloxacin MIC at 0.125 mM incubated for 20 hrs by serial dilution broth microplate method; procedure, shortened: as §1
[23] = target: T1, Methicillin resistance mecR1 protein (Staphylococcus aureus); test: Inhibition of MecR1 in methicillin-resistant Staphylococcus aureus HEMSA assessed as reduction in neomycin MIC at 0.125 mM incubated for 20 hrs by serial dilution broth microplate method; procedure, shortened: as §1
[24] = target: T1, Methicillin resistance mecR1 protein (Staphylococcus aureus); test: Inhibition of MecR1 in methicillin-resistant Staphylococcus aureus HEMSA assessed as reduction in oxacillin A MIC at 0.125 mM incubated for 20 hrs by serial dilution broth microplate method; procedure, shortened: as §1
[25] = target: T1, Methicillin resistance mecR1 protein (Staphylococcus aureus); test: Inhibition of MecR1 in methicillin-resistant Staphylococcus aureus HEMSA assessed as reduction in cloxacillin MIC at 0.0039 mM incubated for 20 hrs by serial dilution broth microplate method; procedure, shortened: as §1
[26] = target: T1, Methicillin resistance mecR1 protein (Staphylococcus aureus); test: Inhibition of MecR1 in methicillin-resistant Staphylococcus aureus HEMSA assessed as reduction in ciprofloxacin MIC at 0.0039 mM incubated for 20 hrs by serial dilution broth microplate method; procedure, shortened: as §1
[27] = tested on: Staphylococcus aureus; test: Potentiation of oxacillin-induced antibacterial activity against Staphylococcus aureus ATCC 25923 assessed as reduction in oxacillin MIC at 0.0005 mM incubated for 20 hrs by serial dilution broth microplate method; type: functional, organism-based
[28] = target: T1, Methicillin resistance mecR1 protein (Staphylococcus aureus); test: Inhibition of MecR1 in methicillin-resistant Staphylococcus aureus HEMSA assessed as reduction in neomycin MIC at 0.0039 mM incubated for 20 hrs by serial dilution broth microplate method; procedure, shortened: as §1
[29] = target: T1, Methicillin resistance mecR1 protein (Staphylococcus aureus); test: Inhibition of MecR1 in methicillin-resistant Staphylococcus aureus HEMSA assessed as reduction in oxacillin A MIC at 0.0039 mM incubated for 20 hrs by serial dilution broth microplate method; procedure, shortened: as §1
[30] = target: T1, Methicillin resistance mecR1 protein (Staphylococcus aureus); test: Inhibition of MecR1 in methicillin-resistant Staphylococcus aureus HEMSA assessed as reduction in ampicillin and sulbactam MIC at 0.0039 mM incubated for 20 hrs by serial dilution broth microplate method; procedure, shortened: as §1

Compound	Activity [2]	MIC [3] [µM]	MIC [4] [µM]	Ratio [5]	Activity [6]	Activity [7]	Activity [12]	Activity [13]	further results
O=C1N/C(=C\c2ccc(Cl)cc2Cl)C(=O)N1CC(O)CN1CCNCC1 (stereo not drawn)	inactive	> 1000	> 1000						inhibition [1]: inactive
CC1(c2cccc3ccccc23)NC(=O)N(CCCCN)C1=O (stereo not drawn)	inactive	> 1000	> 1000						inhibition [1]: inactive
O=C(O)c1cn(C2CC2)c2cc(N3CCNCC3)c(F)cc2c1=O [CIPROFLOXACIN]		0.38 (≈ 0.126 µg/mL)	14 (≈ 4.64 µg/mL)	37					
O=C1NC(N2CCNCC2)=N/C1=C\c1ccsc1	inactive	> 1000	1000 (≈ 262 µg/mL)		inactive	inactive	inactive	inactive	inhibition [8]: inactive; inhibition [9]: inactive; inhibition [10]: inactive; inhibition [11]: inactive; inhibition [14]: inactive
CC1(c2cccc3ccccc23)NC(=O)N(CCCN)C1=O (stereo not drawn)	inactive	> 1000	> 1000		inactive	inactive	inactive	inactive	inhibition [1]: inactive; inhibition [15]: inactive; inhibition [16]: inactive; inhibition [17]: inactive; inhibition [18]: inactive
O=C1NC(N2CCNCC2)=N/C1=C\c1ccc2ccccc2c1		250 (≈ 76.6 µg/mL)	500 (≈ 153 µg/mL)	2	inactive	inactive	inactive	inactive	fold change (FC) [19]: 256; fold change (FC) [20]: 4; fold change (FC) [21]: 2; fold change (FC) [22]: 4; inhibition [23]: inactive; fold change (FC) [24]: 128
NC[C@@H]1O[C@H](O[C@H]2[C@@H](O)[C@H](O[C@@H]3[C@@H](O)[C@H](N)C[C@H](N)[C@H]3O[C@H]3O[C@H](CN)[C@@H](O)[C@H](O)[C@H]3N)O[C@@H]2CO)[C@H](N)[C@@H](O)[C@@H]1O [FRAMYCETIN]		1 (≈ 0.615 µg/mL)	240 (≈ 148 µg/mL)	240					
COc1ccc(/C=C2\NC(=O)N(CC(O)CNCCCN3CCN(C)CC3)C2=O)cc1 (stereo not drawn)	inactive	> 1000	> 1000		inactive	inactive	inactive	inactive	fold change (FC) [1]: 2; fold change (FC) [15]: 2; inhibition [16]: inactive; fold change (FC) [17]: 2; fold change (FC) [18]: 8
Cc1onc(-c2ccccc2Cl)c1C(=O)N[C@@H]1C(=O)N2[C@@H]1SC(C)(C)[C@@H]2C(=O)O [CLOXACILLIN]		0.42 (≈ 0.183 µg/mL)	160 (≈ 69.7 µg/mL)						
Cc1onc(-c2ccccc2)c1C(=O)N[C@@H]1C(=O)N2[C@@H]1SC(C)(C)[C@@H]2C(=O)O [OXACILLIN]		0.47 (≈ 0.189 µg/mL)	710 (≈ 285 µg/mL)	>1500					
O=C1NC(N2CCNCC2)=N/C1=C\c1cccs1	inactive	> 1000	> 1000		inactive	inactive	inactive	inactive	inhibition [1]: inactive; inhibition [15]: inactive; inhibition [16]: inactive; inhibition [17]: inactive; inhibition [18]: inactive
O=C1NC(N2CCNCC2)=N/C1=C\c1ccc(Cl)cc1	inactive	> 1000	500 (≈ 145 µg/mL)						inhibition [24]: inactive
O=C1N/C(=C\c2ccc(Cl)cc2)C(=O)N1CC(O)CN1CCNCC1 (stereo not drawn)		> 1000	1000 (≈ 365 µg/mL)						
O=C1NC(N2CCNCC2)=N/C1=C\c1cc2ccccc2c2ccccc12		1.9 (≈ 0.677 µg/mL)	15.6 (≈ 5.56 µg/mL)	8	inactive	inactive	inactive	inactive	fold change (FC) [25]: 2; inhibition [26]: inactive; Activity [27]: inactive; inhibition [28]: inactive; inhibition [29]: inactive; inhibition [30]: inactive
CC1(c2cccc3ccccc23)NC(=O)N(CCCCCN)C1=O (stereo not drawn)	inactive	> 1000	1000 (≈ 325 µg/mL)						inhibition [9]: inactive
